pIC50: −log10 of the molar value.
Legend:
Assay type in all cases: cell-based
[1] = target: Sodium-dependent dopamine transporter (Homo sapiens, UniProt Q01959); test: Inhibition of [3H]-5-dopamine reuptake in human DAT expressed in HEK293 cells by liquid scintillation counting method
Outline: (§1)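 HEK-293 cells grown in FBS-supplemented medium, transfected with human transporter (hDAT or hNET). Uptake of radiolabeled substrate ([3H]-DA for DAT, [3H]-NE for NET) at 20 nM was measured, with inhibition assessed as reduced uptake. Method adapted with slight modification from a literature procedure.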

[2] = target: Sodium-dependent noradrenaline transporter (Homo sapiens, UniProt P23975); test: Inhibition of [3H]-5-norepinephrine reuptake in human NET expressed in HEK293 cells by liquid scintillation counting method; outline: as §1
Chain of Sodium-dependent noradrenaline transporter (P23975 whole entry): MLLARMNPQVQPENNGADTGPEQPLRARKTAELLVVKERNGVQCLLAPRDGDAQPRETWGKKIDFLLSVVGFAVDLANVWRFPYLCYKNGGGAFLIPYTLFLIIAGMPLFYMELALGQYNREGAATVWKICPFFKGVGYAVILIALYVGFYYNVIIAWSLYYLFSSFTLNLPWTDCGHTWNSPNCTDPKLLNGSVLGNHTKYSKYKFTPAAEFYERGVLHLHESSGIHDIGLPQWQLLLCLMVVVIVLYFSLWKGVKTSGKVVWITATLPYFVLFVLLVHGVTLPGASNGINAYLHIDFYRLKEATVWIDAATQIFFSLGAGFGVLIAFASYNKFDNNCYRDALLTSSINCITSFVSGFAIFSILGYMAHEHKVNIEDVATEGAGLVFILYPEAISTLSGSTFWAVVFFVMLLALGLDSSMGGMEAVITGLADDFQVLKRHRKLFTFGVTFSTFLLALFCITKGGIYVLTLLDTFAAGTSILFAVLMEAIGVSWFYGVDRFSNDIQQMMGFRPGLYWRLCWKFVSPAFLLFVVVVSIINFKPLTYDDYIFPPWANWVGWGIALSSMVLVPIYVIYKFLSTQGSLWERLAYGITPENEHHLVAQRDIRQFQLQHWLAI

[3] = target: Sodium-dependent serotonin transporter (Homo sapiens, UniProt P31645); test: Inhibition of [3H]-5-hydroxytryptamine reuptake in human SERT expressed in HEK293 cells by liquid scintillation counting method
Chain of Sodium-dependent serotonin transporter (P31645 whole entry): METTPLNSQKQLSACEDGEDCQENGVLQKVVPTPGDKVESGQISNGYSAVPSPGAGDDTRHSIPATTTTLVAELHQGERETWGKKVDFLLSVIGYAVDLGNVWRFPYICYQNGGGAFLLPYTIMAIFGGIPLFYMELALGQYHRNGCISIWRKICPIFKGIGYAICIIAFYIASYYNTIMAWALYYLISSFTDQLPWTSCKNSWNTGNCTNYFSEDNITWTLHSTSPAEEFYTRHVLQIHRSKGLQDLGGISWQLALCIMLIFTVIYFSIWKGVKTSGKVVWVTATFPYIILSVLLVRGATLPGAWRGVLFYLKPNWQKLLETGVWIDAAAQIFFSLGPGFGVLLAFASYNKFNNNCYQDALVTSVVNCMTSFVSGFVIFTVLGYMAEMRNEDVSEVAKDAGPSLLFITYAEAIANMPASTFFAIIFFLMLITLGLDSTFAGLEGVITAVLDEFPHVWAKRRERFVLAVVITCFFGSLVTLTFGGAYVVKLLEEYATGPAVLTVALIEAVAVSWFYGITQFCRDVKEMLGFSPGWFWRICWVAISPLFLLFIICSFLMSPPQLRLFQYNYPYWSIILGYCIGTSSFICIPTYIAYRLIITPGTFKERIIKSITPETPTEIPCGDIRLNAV

Chain of Sodium-dependent dopamine transporter (Q01959 whole entry): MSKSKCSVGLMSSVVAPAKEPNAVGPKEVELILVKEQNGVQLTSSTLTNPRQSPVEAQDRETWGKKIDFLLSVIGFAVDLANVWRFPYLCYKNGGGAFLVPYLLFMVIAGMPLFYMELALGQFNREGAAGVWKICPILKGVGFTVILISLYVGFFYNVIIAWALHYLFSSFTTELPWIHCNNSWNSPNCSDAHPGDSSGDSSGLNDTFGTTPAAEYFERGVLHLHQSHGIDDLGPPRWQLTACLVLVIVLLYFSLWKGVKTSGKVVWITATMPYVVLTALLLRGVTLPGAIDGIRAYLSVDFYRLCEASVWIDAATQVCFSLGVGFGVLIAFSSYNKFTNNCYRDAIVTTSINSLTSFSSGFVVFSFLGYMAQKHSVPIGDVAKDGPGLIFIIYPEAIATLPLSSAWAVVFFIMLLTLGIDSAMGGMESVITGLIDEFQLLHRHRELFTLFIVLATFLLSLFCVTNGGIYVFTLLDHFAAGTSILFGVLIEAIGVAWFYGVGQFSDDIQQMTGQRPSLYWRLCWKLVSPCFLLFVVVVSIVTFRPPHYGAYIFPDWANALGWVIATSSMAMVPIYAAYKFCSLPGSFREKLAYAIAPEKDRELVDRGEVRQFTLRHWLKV

| pIC50 [1] | pIC50 [2] | pIC50 [3] | Compound |
| --- | --- | --- | --- |
| 6.09 | 6.29 | – | Fc1cccc(F)c1N1CCN(CCCn2nnnc2C(c2ccccc2)c2ccccc2)CC1 |
| 5.38 | 5.40 | – | Clc1ccc(N2CCN(CCCn3nnnc3C(c3ccccc3)c3ccccc3)CC2)cc1Cl |
| 5.92 | 6.34 | < 5.00 | Clc1ccc(N2CCN(CCCn3nnnc3C(c3ccccc3)c3ccccc3)CC2)cc1 |
| < 5.00 | 5.00 | < 5.00 | COc1ccccc1N1CCN(CCCCn2nnnc2C(c2ccccc2)c2ccccc2)CC1 |
| 6.04 | 5.92 | – | Brc1ccc(N2CCN(CCCn3nnnc3C(c3ccccc3)c3ccccc3)CC2)cc1 |
| < 5.00 | 5.05 | < 5.00 | Clc1cccc(N2CCN(CCCCn3nnnc3C(c3ccccc3)c3ccccc3)CC2)c1Cl |
| 5.44 | 5.69 | – | Clc1ccc(N2CCN(CCCn3nnnc3C(c3ccccc3)c3ccccc3)CC2)c(Cl)c1 |
| < 5.00 | 5.33 | < 5.00 | c1ccc(C(c2ccccc2)c2nnnn2CCCCN2CCN(c3ccccn3)CC2)cc1 |
| 5.94 | 6.10 | < 5.00 | c1ccc(C(c2ccccc2)c2nnnn2CCCN2CCN(c3ncccn3)CC2)cc1 |
| 5.65 | 5.96 | – | Fc1cc(Cl)ccc1N1CCN(CCCn2nnnc2C(c2ccccc2)c2ccccc2)CC1 |
| 5.84 | 6.04 | < 5.00 | c1ccc(C(c2ccccc2)c2nnnn2CCCN2CCN(c3ccccn3)CC2)cc1 |
| 5.54 | 5.67 | – | Fc1ccc(N2CCN(CCCn3nnnc3C(c3ccccc3)c3ccccc3)CC2)c(F)c1 |
| 5.88 | 6.46 | – | Fc1ccccc1N1CCN(CCCn2nnnc2C(c2ccccc2)c2ccccc2)CC1 |
| 5.52 | 5.96 | < 5.00 | Clc1cccc(N2CCN(CCCn3nnnc3C(c3ccccc3)c3ccccc3)CC2)c1Cl |
| 6.00 | 6.17 | – | Clc1ccccc1N1CCN(CCCn2nnnc2C(c2ccccc2)c2ccccc2)CC1 |
| 5.85 | 6.06 | – | Cc1ccc(N2CCN(CCCn3nnnc3C(c3ccccc3)c3ccccc3)CC2)cc1 |
| 5.25 | 5.61 | – | FC(F)(F)c1cccc(N2CCN(CCCn3nnnc3C(c3ccccc3)c3ccccc3)CC2)c1 |
| 5.32 | 5.79 | – | Clc1cccc(N2CCN(CCCn3nnnc3C(c3ccccc3)c3ccccc3)CC2)c1 |
| 5.41 | 5.97 | – | COc1ccc(N2CCN(CCCn3nnnc3C(c3ccccc3)c3ccccc3)CC2)cc1 |
| 5.79 | 5.84 | – | c1ccc(C(c2ccccc2)c2nnnn2CCCN2CCN(c3ccccc3)CC2)cc1 |
| 5.65 | 5.96 | – | Fc1ccc(C(F)(F)F)cc1N1CCN(CCCn2nnnc2C(c2ccccc2)c2ccccc2)CC1 |
| < 5.00 | 5.07 | < 5.00 | c1ccc(C(c2ccccc2)c2nnnn2CCCCN2CCN(c3ncccn3)CC2)cc1 |
| 5.83 | 5.72 | – | Fc1cccc(N2CCN(CCCn3nnnc3C(c3ccccc3)c3ccccc3)CC2)c1 |
| 5.43 | 5.76 | – | Cc1cccc(C)c1N1CCN(CCCn2nnnc2C(c2ccccc2)c2ccccc2)CC1 |
| 5.98 | 6.30 | < 5.00 | COc1ccccc1N1CCN(CCCn2nnnc2C(c2ccccc2)c2ccccc2)CC1 |
| 5.61 | 7.10 | – | Fc1ccc(N2CCN(CCCn3nnnc3C(c3ccccc3)c3ccccc3)CC2)cc1 |

| Compound | pIC50 [1] | pIC50 [2] | pIC50 [3] |
| --- | --- | --- | --- |
| c1ccc(C(c2ccccc2)c2nnnn2CCN2CCN(c3ncccn3)CC2)cc1 | < 5.00 | < 5.00 | < 5.00 |
| COc1ccccc1N1CCN(CCn2nnnc2C(c2ccccc2)c2ccccc2)CC1 | < 5.00 | < 5.00 | < 5.00 |
| Clc1ccc(N2CCN(CCn3nnnc3C(c3ccccc3)c3ccccc3)CC2)cc1 | < 5.00 | < 5.00 | < 5.00 |
| c1ccc(C(c2ccccc2)c2nnnn2CCN2CCN(c3ccccn3)CC2)cc1 | < 5.00 | < 5.00 | < 5.00 |
| Clc1cccc(N2CCN(CCn3nnnc3C(c3ccccc3)c3ccccc3)CC2)c1Cl | < 5.00 | < 5.00 | < 5.00 |
| Clc1ccc(N2CCN(CCCCn3nnnc3C(c3ccccc3)c3ccccc3)CC2)cc1 | < 5.00 | < 5.00 | < 5.00 |
| FC(F)(F)c1ccc(N2CCN(CCCn3nnnc3C(c3ccccc3)c3ccccc3)CC2)cc1 | < 5.00 | < 5.00 | – |

From ChEMBL document CHEMBL4431391, “Exploration of substituted arylpiperazine-tetrazoles as promising dual norepinephrine and dopamine reuptake inhibitors” (Bioorg Med Chem, 2016)
